ChEMBL document CHEMBL1132971, “New azolidinediones as inhibitors of protein tyrosine phosphatase 1B with antihyperglycemic properties” (J Med Chem, 2000)
Activity calls are given as the source filed them. The rule behind the calls is not given here.

What was measured:
Mus musculus [1] = assay: Evaluated in vivo for their ability to decrease plasma glucose levels in diabetic C57BL/KsJ ob/ob mouse at a dose 100 mg/kg/day, **p indicates <0.01; format: functional
Summary of the method: (§1)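 Mice dosed orally once daily for 4 days; plasma glucose and insulin measured and expressed as percent change versus a vehicle-treated group (mean ± SE, 4-6 mice/group). NS is generally less than -15% change. Significance is versus vehicle-treated mice.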

Mus musculus [2] = assay: Evaluated in vivo for their ability to decrease plasma glucose levels in diabetic C57BL/KsJ db/db mouse at a dose 100 mg/kg/day, *p indicates <0.05; format: functional; summary of the method: as §1
Mus musculus [3] = assay: Evaluated for their ability to decrease plasma insulin levels in mouse at a dose 100 mg/kg/day, **p indicates <0.01; format: functional
Summary of the method: (§2)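 Diabetic db/db or ob/ob mice dosed orally once daily for 4 days. Plasma glucose and insulin reported as percent change from a vehicle-treated group. 4-6 mice per group. Significance set at p < 0.05 or p < 0.01 versus vehicle; NS means generally less than -15% change.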

[4] = biological target: T1, Tyrosine-protein phosphatase non-receptor type 1 (Rattus norvegicus, UniProt P20417); assay: Inhibition of PTPase activity using recombinant Protein-tyrosine phosphatase 1B and IR-triphosphopeptide as substrate; ND is no data.
T1 sequence (P20417 whole entry): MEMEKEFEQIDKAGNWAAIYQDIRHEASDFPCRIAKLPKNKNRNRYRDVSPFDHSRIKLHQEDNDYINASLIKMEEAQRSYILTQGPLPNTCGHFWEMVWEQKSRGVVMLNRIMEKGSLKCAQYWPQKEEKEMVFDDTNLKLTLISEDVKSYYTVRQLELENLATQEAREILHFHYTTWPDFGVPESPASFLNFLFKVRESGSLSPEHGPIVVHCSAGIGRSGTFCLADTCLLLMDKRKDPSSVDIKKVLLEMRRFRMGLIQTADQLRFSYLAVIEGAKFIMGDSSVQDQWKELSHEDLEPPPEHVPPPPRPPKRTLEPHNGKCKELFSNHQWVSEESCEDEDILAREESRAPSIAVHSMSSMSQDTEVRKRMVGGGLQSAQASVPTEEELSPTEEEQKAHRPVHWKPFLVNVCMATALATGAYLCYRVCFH

Mus musculus [5] = assay: Evaluated in vivo for their ability to decrease plasma glucose levels in diabetic C57BL/KsJ db/db mouse at a dose 100 mg/kg/day; NS is non significant; format: functional, organism-based; summary of the method: as §2
[6] = biological target: T2, Tyrosine-protein phosphatase non-receptor type 1 (Mus musculus) (UniProt P35821); assay: In vivo ability to decrease plasma glucose levels in diabetic C57BL/KsJ ob/ob mouse at a dose 100 mg/kg/day; format: functional, organism-based; summary of the method: as §2
T2 sequence (whole entry): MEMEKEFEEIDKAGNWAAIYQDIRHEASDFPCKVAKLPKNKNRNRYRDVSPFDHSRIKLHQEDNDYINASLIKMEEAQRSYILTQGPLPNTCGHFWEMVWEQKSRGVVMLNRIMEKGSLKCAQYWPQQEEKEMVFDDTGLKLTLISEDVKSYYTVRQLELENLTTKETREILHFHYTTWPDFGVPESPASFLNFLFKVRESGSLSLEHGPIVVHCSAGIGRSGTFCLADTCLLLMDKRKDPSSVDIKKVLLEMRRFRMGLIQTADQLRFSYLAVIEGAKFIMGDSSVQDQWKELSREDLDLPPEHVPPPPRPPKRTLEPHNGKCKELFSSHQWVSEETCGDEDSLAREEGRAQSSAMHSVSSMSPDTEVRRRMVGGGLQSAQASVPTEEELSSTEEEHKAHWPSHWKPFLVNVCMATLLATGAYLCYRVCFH

[7] = biological target: T3, Tyrosine-protein phosphatase non-receptor type 1 (Rattus norvegicus) (UniProt P20417); assay: Inhibition of PTPase (PTP1B) activity in rat hepatic membrane at 50 uM concentration, using pNPP as the substrate; format: cell membranes; details: Liver
T3 sequence (whole entry): T1 sequence (P20417 whole entry)
Summary of the method: (§3)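 Liver membranes from male Sprague-Dawley rats (100-150 g), about 30 µg protein per well. Preincubated 10 min at 37 °C with compound in 1.25% DMSO in 50 mM HEPES pH 7.4. Then 6.33 mM pNPP for 30 min at 37 °C, stopped with NaOH. p-Nitrophenol read at 410 nm. Run in triplicate. Reported as percent of untreated control.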

[8] = biological target: T1, Tyrosine-protein phosphatase non-receptor type 1; assay: Inhibition of PTPase activity using recombinant r-PTP1B and IR-triphosphopeptide as substrate; ND is no data.
Summary of the method: (§4)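 Rat recombinant PTP1B in 33 mM TRIS-HCl, 2 mM EDTA, 50 mM β-mercaptoethanol, pH 7.4 (about 1000-2000 nmol/min/mg). Preincubated 10 min at 37 °C with or without compound in HEPES buffer pH 7.4. Released phosphate read by malachite green-ammonium molybdate at 650 nm against a phosphate standard. Quadruplicates. IC50 by four-parameter logistic fit.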

[9] = biological target: T2, Tyrosine-protein phosphatase non-receptor type 1 (Mus musculus); assay: Ability to decrease plasma insulin levels in mouse at a dose 100 mg/kg/day; format: functional, organism-based; summary of the method: as §2
[10] = biological target: T1, Tyrosine-protein phosphatase non-receptor type 1; assay: Inhibition of PTPase activity in rat hepatic membrane at a concentration of 50 uM using pNPP as the substrate; format: cell membranes, Liver; summary of the method: as §3
[11] = biological target: T1, Tyrosine-protein phosphatase non-receptor type 1; assay: Inhibition of PTPase activity using recombinant r-PTP1B as the enzyme and IR-triphosphopeptide as substrate; summary of the method: as §4
Mus musculus [12] = assay: Evaluated for their ability to decrease plasma insulin levels in mouse at a dose 100 mg/kg/day. **p indicates <0.01; format: functional; summary of the method: as §1
Mus musculus [13] = assay: Evaluated in vivo for their ability to decrease plasma glucose levels in diabetic C57BL/KsJ ob/ob mouse at a dose 100 mg/kg/day.; format: functional; summary of the method: as §1
[14] = biological target: T3, Tyrosine-protein phosphatase non-receptor type 1 (Rattus norvegicus); assay: Inhibition of PTPase activity using recombinant r-PTP1B as the enzyme and IR-triphosphopeptide as substrate at 50 uM; summary of the method: as §4
Mus musculus [15] = assay: Evaluated for their ability to decrease plasma insulin levels in mouse at a dose 100 mg/kg/day.; format: functional; summary of the method: as §1
[16] = biological target: T4, Tyrosine-protein phosphatase non-receptor type 1 (Homo sapiens, UniProt P18031); assay: Concentration required to inhibit PTPase activity, recombinant Protein Tyrosine Phosphatase 1b as the enzyme; summary of the method: as §4
T4 sequence (P18031 whole entry): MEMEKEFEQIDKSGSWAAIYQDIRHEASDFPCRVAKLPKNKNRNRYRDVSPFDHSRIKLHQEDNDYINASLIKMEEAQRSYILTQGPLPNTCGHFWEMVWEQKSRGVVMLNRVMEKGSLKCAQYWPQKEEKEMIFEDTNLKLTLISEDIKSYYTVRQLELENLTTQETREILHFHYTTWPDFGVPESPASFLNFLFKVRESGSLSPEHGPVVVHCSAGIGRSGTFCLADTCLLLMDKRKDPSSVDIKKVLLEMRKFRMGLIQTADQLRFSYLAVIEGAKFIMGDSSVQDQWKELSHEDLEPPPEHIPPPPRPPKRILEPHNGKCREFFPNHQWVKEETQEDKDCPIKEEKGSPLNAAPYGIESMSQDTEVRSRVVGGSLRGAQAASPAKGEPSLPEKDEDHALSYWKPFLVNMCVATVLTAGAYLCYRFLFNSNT

Mus musculus [17] = assay: Evaluated for their ability to decrease plasma insulin levels in mouse at a dose 100 mg/kg/day; NS=not significant; format: functional, organism-based; summary of the method: as §2
Mus musculus [18] = assay: Evaluated in vivo for their ability to decrease plasma glucose levels in diabetic C57BL/KsJ db/db mouse at a dose 100 mg/kg/day.([…]); format: functional; summary of the method: as §2
[19] = biological target: T3, Tyrosine-protein phosphatase non-receptor type 1 (Rattus norvegicus); assay: IC50 for PTPase activity, recombinant r-PTP1B as the enzyme .
Mus musculus [20] = assay: Evaluated for their ability to decrease plasma insulin levels in mouse at a dose 100 mg/kg/day,**p indicates <0.01; format: functional; summary of the method: as §1
Mus musculus [21] = assay: Evaluated in vivo for their ability to decrease plasma glucose levels in diabetic C57BL/KsJ db/db mouse at a dose 100 mg/kg/day. *p indicates <0.05; format: functional; summary of the method: as §1
[22] = biological target: T3, Tyrosine-protein phosphatase non-receptor type 1 (Rattus norvegicus); assay: Inhibition of PTPase activity using recombinant r-PTP1B as the enzyme and IR-triphosphopeptide as substrate at 10 uM
Summary of the method: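 Recombinant rat PTP1B (human 321-aa form assayed the same way), activity about 1000-2000 nmol/min/mg, preincubated with compound for 10 min at 37 °C in HEPES pH 7.4. The reaction is started with 50 µM triphosphorylated insulin receptor 1142-1153 dodecapeptide and run 30 min at 37 °C. Released phosphate read by malachite green-molybdate at 650 nm, in quadruplicate. Result is percent inhibition versus control.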

## C/C(=C\Cn1oc(=O)[nH]c1=O)c1cccc(OCc2nc(-c3ccccc3)oc2C)c1 (stereo in doubt; 67)
Mus musculus [1]
  Decrease: 30%
Mus musculus [2]
  Decrease: 28%
Mus musculus [3]
  Decrease: 75%
[4]
  IC50: Not significant

## Cc1oc(-c2ccc(C(F)(F)F)cc2)nc1COc1cccc(/C=C/Cn2oc(=O)[nH]c2=O)c1
Mus musculus [5]
  Decrease: inactive
[6]
  Decrease: Not significant
[7]
  inhibition: 49%
[8]
  IC50: Not significant
[9]
  Decrease: Not significant

## CCCCc1oc2ccccc2c1COc1cccc(/C(C)=C/Cn2oc(=O)[nH]c2=O)c1
[10]
  Inhibition %: 33%
[11]
  IC50: 2.7 µM

## Cc1oc(-c2ccc(C(F)(F)F)cc2)nc1COc1cccc(/C(=C/Cn2oc(=O)[nH]c2=O)Cc2ccccc2)c1
Mus musculus [12]
  Decrease: 46%
Mus musculus [13]
  Decrease: 23%
[14]
  inhibition: 0.8%

## C/C(=C\Cn1oc(=O)[nH]c1=O)c1cccc(OCc2nc(-c3ccc(C(F)(F)F)cc3)oc2-c2ccccc2)c1
Mus musculus [15]
  Decrease: 30%
Mus musculus [13]
  Decrease: 25%
[11]
  IC50: 0.3 µM

## C/C(=C\Cc1nnn[nH]1)c1cccc(OCc2nc(-c3ccc(OC(F)(F)F)cc3)oc2C)c1
[7]
  inhibition: 29%
[16]
  IC50: 13 µM

## Cc1oc(-c2ccc(C(F)(F)F)cc2)nc1COc1cccc(/C(=C/Cn2oc(=O)n(CC(=O)O)c2=O)c2ccccc2)c1
[7]
  inhibition: 24%
[16]
  IC50: 0.85 µM

## CCCCCCCC/C(=C\Cn1oc(=O)[nH]c1=O)c1cccc(OCc2nc(-c3ccc(C(F)(F)F)cc3)oc2C)c1
Mus musculus [17]
  Decrease: inactive
Mus musculus [18]
  Decrease: 43%
[19]
  IC50: 0.4 µM

## Cc1oc(-c2ccc(C(F)(F)F)cc2)nc1COc1cccc(C#CC(C)n2oc(=O)[nH]c2=O)c1 (stereo not drawn)
Mus musculus [20]
  Decrease: 91%
Mus musculus [21]
  Decrease: 30%
Mus musculus [1]
  Decrease: 32%
[7]
  inhibition: 56%
[22]
  inhibition: 47%

## Cc1oc(-c2ccc(C(F)(F)F)cc2)nc1COc1cccc(/C(=C/Cn2oc(=O)[nH]c2=O)c2ccc(Cl)cc2)c1
[6]
  Decrease: Not significant
[10]
  Inhibition %: 27%
[14]
  inhibition: 1.4%
[9]
  Decrease: Not significant

## C/C(=C\Cn1oc(=O)[nH]c1=O)c1ccc(OCCc2nc(-c3ccc(C(F)(F)F)cc3)oc2C)cc1
Mus musculus [5]
  Decrease: inactive
[6]
  Decrease: Not significant
[7]
  inhibition: 63%
[11]
  IC50: 1.6 µM
[9]
  Decrease: Not significant
